Results: ChEMBL document CHEMBL1125577, “Determination of dissociation constants of high affinity (pM) human renin inhibitors: application to analogues of ditekiren (U-71,038)” (J Med Chem, 1991)
Numbered stars: 1 amine (or outer) side, 2 acyl side, 3 side chain; on linkers, the order of the positions; unused ones are H or OH. Square brackets hold non-standard residues; d marks the D form. Peptide text beside a SMILES is read from it. * marks the point of attachment. ξ: configuration not given here. X1 = CC(C)C[C@H](N[*:1])[C@@H](O)C[C@H](C(=O)[*:2])C(C)C; X2 = OC[C@H]1O[C@@H](O)[C@H](N*)[C@H](O)[C@@H]1O; NH(2-picolyl-N-oxide) = [O-][n+]1ccccc1CN*; NMeH = CN[C@@H](Cc1c[nH]cn1)C(=O)O; NHCH2(2-pyridyl) = c1ccc(CN*)nc1; Ile(3ξ) = CCC(C)[C@H](N)C(=O)O; NHC(CH2OH)3 = OCC(CO)(CO)N*; Boc = CC(C)(C)OC(=O)*; CO = O=C([*:1])[*:2]

What was measured:
[1] = The dissociation constant determined by fluorescence displacement assay
Summary of the method: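 Unlabeled inhibitor (6.6 and 13 nM) then added for 2.5 h more, with fluorescence read before and after each addition. Kd fitted from predicted binding curves or numerical solution, as the mean of three duplicate determinations.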

Renin [2] = biological target: T1, Renin (Homo sapiens, UniProt P00797); test: In vitro inhibition of human renin by radio-immuno assay of angiotensin I (ANG I)
T1 sequence (P00797 whole entry): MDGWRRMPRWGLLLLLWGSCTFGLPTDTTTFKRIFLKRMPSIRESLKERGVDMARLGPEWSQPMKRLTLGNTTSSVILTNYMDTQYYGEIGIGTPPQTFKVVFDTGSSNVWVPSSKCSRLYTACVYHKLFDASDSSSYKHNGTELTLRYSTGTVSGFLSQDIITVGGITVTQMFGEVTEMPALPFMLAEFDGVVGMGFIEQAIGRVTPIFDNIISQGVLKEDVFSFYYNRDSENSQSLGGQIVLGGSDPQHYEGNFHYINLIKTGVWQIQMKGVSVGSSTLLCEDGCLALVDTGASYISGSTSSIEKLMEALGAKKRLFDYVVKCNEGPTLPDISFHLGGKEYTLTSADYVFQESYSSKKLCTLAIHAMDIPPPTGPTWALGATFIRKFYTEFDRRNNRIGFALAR

Renin [3] = biological target: T1, Renin; test: In vitro inhibition constants using recombinant human renin assay

Structure (SMILES) | Kd [1] | IC50 (Renin [2]) | Ki (Renin [3])
CC[C@H](C)[C@H](NC(=O)[C@@H](C[C@H](O)[C@H](CC(C)C)NC(=O)[C@H](Cc1c[nH]cn1)N(C)C(=O)[C@H](Cc1ccccc1)NC(=O)[C@@H]1CCCN1C(=O)N[C@@H]1[C@H](O)[C@H](O)[C@@H](CO)O[C@H]1O)C(C)C)C(=O)NCc1cccc[n+]1[O-] ({X2-CO}-PF[NMeH][X1]I-{NH(2-picolyl-N-oxide)}) | 0.434 nM | 1.1 nM | –
CC[C@H](C)[C@H](NC(=O)[C@@H](C[C@H](O)[C@H](CC(C)C)NC(=O)[C@H](Cc1c[nH]cn1)NC(=O)[C@@H](Cc1ccccc1)NS(=O)(=O)c1cccc2c(N(C)C)cccc12)C(C)C)C(=O)NCc1ccccn1 | 0.066 nM | 0.24 nM | 0.043 nM
CC[C@H](C)[C@H](NC(=O)[C@@H](C[C@H](O)[C@H](CC(C)C)NC(=O)[C@H](Cc1c[nH]cn1)N(C)C(=O)[C@H](Cc1ccccc1)NC(=O)[C@@H]1CCCN1C(=O)OC(C)(C)C)C(C)C)C(=O)NCc1ccccn1 [DITEKIREN] | 0.04 nM | 0.26 nM | 0.04 nM
CCC(C)[C@H](NC(=O)[C@@H](C[C@H](O)[C@H](CC(C)C)NC(=O)[C@H](Cc1cnc[nH]1)N(C)C(=O)[C@H](Cc1ccccc1)NC(=O)[C@@H]1CCCN1C(=O)NC(CO)(CO)CO)C(C)C)C(=O)NCc1cccc[n+]1[O-] (some centres not stated) ({NHC(CH2OH)3-CO}-PF[NMeH][X1][Ile(3ξ)]-{NH(2-picolyl-N-oxide)}) | – | 0.58 nM | 0.051 nM
CCC(C)[C@H](NC(=O)[C@@H](C[C@H](O)[C@H](CC(C)C)NC(=O)[C@H](Cc1c[nH]cn1)N(C)C(=O)[C@H](Cc1ccccc1)NC(=O)[C@@H]1CCCN1C(=O)NC(CO)(CO)CO)C(C)C)C(=O)NCc1cccc[n+]1[O-] (some centres not stated) ({NHC(CH2OH)3-CO}-PF[NMeH][X1][Ile(3ξ)]-{NH(2-picolyl-N-oxide)}) | 0.033 nM | – | –
CC[C@H](C)[C@H](NC(=O)[C@@H](C[C@H](O)[C@H](CC(C)C)NC(=O)[C@H](Cc1c[nH]cn1)N(C)C(=O)[C@H](Cc1ccccc1)NC(=O)[C@@H]1CCCN1C(=O)NC(CO)(CO)CO)C(C)C)C(=O)NCc1ccccn1 ({NHC(CH2OH)3-CO}-PF[NMeH][X1]I-{NHCH2(2-pyridyl)}) | 0.111 nM | – | –
CC[C@H](C)[C@H](NC(=O)[C@@H](C[C@H](O)[C@H](CC(C)C)NC(=O)[C@H](Cc1c[nH]cn1)N(C)C(=O)[C@H](Cc1ccccc1)NC(=O)[C@@H]1CCCN1C(=O)OC(C)(C)C)C(C)C)C(=O)NC(CO)(CO)CO (Boc-PF[NMeH][X1]I-{NHC(CH2OH)3}) | 0.044 nM | 0.26 nM | –
CC[C@H](C)[C@H](NC(=O)[C@@H](C[C@H](O)[C@H](CC(C)C)NC(=O)[C@H](Cc1cnc[nH]1)N(C)C(=O)[C@H](Cc1ccccc1)NC(=O)[C@@H]1CCCN1C(=O)NC(CO)(CO)CO)C(C)C)C(=O)NCc1ccccn1 ({NHC(CH2OH)3-CO}-PF[NMeH][X1]I-{NHCH2(2-pyridyl)}) | – | 0.33 nM | –
CC[C@H](C)[C@H](NC(=O)[C@@H](C[C@H](O)[C@H](CC(C)C)NC(=O)[C@H](Cc1c[nH]cn1)N(C)C(=O)[C@H](Cc1ccccc1)NC(=O)[C@@H]1CCCN1C(=O)OC(C)(C)C)C(C)C)C(=O)NCc1cccc[n+]1[O-] (Boc-PF[NMeH][X1]I-{NH(2-picolyl-N-oxide)}) | 0.131 nM | – | –
CC[C@H](C)[C@H](NC(=O)[C@@H](C[C@H](O)[C@H](CC(C)C)NC(=O)[C@H](Cc1cnc[nH]1)N(C)C(=O)[C@H](Cc1ccccc1)NC(=O)[C@@H]1CCCN1C(=O)OC(C)(C)C)C(C)C)C(=O)NCc1cccc[n+]1[O-] (Boc-PF[NMeH][X1]I-{NH(2-picolyl-N-oxide)}) | – | 0.33 nM | –
